ChEMBL document CHEMBL4364301 (Eur J Med Chem, 2019)
Calls of active or inactive are those of the source. The rule behind the calls is not given here.

Key:
[1] = system: LNCaP; assay: Antiproliferative activity against human LNCAP cells assessed as reduction in cell growth incubated for 96 hrs by propidium iodide based 2D monolayer assay; format: functional
Procedure, shortened: (§1)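 After 24 h recovery, compound in medium or medium alone (control wells) was added at 10 half-log concentrations from 0.0032 to 100 µM, in triplicate, with at most 0.3% DMSO. After 96 h, wells were PBS-washed, stained with 7 µg/ml PI and 0.1% Triton X-100, and fluorescence read at 530/620 nm. IC50 came from a 4-parameter fit, geometric mean.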

[2] = target: T1, Androgen receptor (Rattus norvegicus, UniProt P15207); assay: Antagonist activity at GAL4-DBD fused rat androgen receptor expressed in UAS-bla 293 cells assessed as reduction in R1881-induced activation incubated for 16 hrs followed by fluorescence substrate addition and measured after 2 hrs by beta lactamase reporter gene assay; format: cell-based
T1 sequence (P15207 whole entry): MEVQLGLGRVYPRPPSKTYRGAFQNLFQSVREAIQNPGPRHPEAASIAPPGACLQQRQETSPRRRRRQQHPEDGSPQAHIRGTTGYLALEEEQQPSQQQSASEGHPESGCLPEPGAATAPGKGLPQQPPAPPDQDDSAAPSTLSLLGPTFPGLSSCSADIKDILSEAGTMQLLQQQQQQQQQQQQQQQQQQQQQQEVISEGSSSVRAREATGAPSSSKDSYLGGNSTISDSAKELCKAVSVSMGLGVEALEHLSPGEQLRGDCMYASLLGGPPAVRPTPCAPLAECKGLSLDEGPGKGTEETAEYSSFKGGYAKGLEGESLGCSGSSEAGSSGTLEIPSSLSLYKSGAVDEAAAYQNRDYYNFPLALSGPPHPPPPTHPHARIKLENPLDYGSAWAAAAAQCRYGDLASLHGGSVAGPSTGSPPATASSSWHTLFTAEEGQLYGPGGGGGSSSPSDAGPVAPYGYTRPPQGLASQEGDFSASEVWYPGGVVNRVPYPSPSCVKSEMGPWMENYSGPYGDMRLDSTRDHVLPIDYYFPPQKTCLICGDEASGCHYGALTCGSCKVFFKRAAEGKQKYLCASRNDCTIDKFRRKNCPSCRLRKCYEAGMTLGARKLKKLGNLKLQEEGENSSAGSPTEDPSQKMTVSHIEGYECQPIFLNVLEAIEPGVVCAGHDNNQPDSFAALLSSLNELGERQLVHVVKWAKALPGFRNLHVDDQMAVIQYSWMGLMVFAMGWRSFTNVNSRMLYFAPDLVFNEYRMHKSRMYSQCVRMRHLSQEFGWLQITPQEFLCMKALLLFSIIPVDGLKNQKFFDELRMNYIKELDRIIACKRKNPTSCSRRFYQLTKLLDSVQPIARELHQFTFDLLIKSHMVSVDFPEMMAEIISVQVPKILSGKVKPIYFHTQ

[3] = system: VCaP; assay: Antiproliferative activity against human VCaP cells assessed as reduction in cell growth incubated for 96 hrs by propidium iodide based 2D monolayer assay; format: functional
Procedure, shortened: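 VCaP cells in RPMI 1640 with 10% FCS at 37 °C, 5% CO2, seeded 4,000–20,000 cells/well and left 24 h before dosing. Compounds from DMSO stocks were diluted in half-log steps in medium, 10 concentrations 0.0032–100 μM, triplicate wells, max 0.3% DMSO. After 96 h, cells were washed, stained with 7 μg/ml propidium iodide plus 0.1% Triton X-100 for 1–2 h at room temperature, and fluorescence read at ex 530/em 620 nm.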

[4] = system: DU-145; assay: Antiproliferative activity against human DU145 cells assessed as reduction in cell growth incubated for 96 hrs by propidium iodide based 2D monolayer assay; format: functional; settings: for IC50: DU-145, 96 h; procedure, shortened: as §1
[5] = system: CWR22R; assay: Antiproliferative activity against human 22Rv1 cells assessed as reduction in cell growth incubated for 96 hrs by propidium iodide based 2D monolayer assay; format: functional; procedure, shortened: as §1
[6] = Toxicity in NMRI mouse xenografted with human 22Rv1 cells assessed as survival rate at 15 mg/kg, ip administered on day 7 and 14 and measured on day 49; format: organism-based; settings: in vivo
[7] = system: CWR22R; assay: Antitumor activity against human 22Rv1 cells xenografted in NMRI mouse assessed as tumor volume quadrupling time at […] administered on day 7 and 14 (reference value: 6.2 day); format: functional
[8] = Toxicity in NMRI mouse xenografted with human 22Rv1 cells assessed as body weight loss at 15 mg/kg, ip administered on day 7 and 14 and measured on day 49; format: organism-based; settings: in vivo
[9] = system: CWR22R; assay: Antitumor activity against human 22Rv1 cells xenografted in NMRI mouse assessed as inhibition of tumor growth by measuring T/C value at 15 mg/kg, iv administered on day 7 and 14 and measured on day 14; format: functional
Procedure, shortened: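 Male NMRI nu/nu mice, delivered at 4–6 weeks and quarantined at least 1 week, were implanted in the hind flank with cultured 22Rv1 cells. Mice were randomised at 80–200 mm³ tumour volume. Dosing was 15 mg/kg i.v. in 0.9% saline, given as three weekly treatments; controls received vehicle. Caliper tumour volumes were taken twice weekly, with T/C from group median relative tumour volumes, doubling/quadrupling times and body weight recorded.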

[10] = system: CWR22R; assay: Antitumor activity against human 22Rv1 cells xenografted in NMRI mouse assessed as reduction of tumor volume at […] administered on day 7 and 14 and measured on day 20; format: functional, organism-based
[11] = system: CWR22R; assay: Antitumor activity against human 22Rv1 cells xenografted in NMRI mouse assessed as tumor volume doubling time at […] administered on day 7 and 14 (reference value: 2.7 day); format: functional
[12] = system: CWR22R; assay: Antitumor activity against human 22Rv1 cells xenografted in NMRI mouse assessed as reduction of tumor volume at […] administered on day 7 and 14 and measured on day 10; format: functional, organism-based
[13] = Protein binding in human plasma; format: ADME, cell-free; settings: read-out: PPB (converted)
[14] = Metabolic stability in liver microsomes (unknown origin) assessed as intrinsic clearance per mg of protein at 3 uM measured upto 45 mins in presence of NADPH by LC-MS/MS analysis; format: ADME, Microsome; settings: read-out: CLH
Procedure, shortened: (§2)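 Pooled liver microsomes at 0.5 mg/mL protein in 0.1 M phosphate buffer pH 7.4 were incubated with 3 μM compound (0.25% DMSO) at 37 °C. Reactions were started with 1 mM NADPH and sampled at 0, 5, 15, 30 and 45 min. A minus-NADPH control ran for 45 min. Reactions were quenched in methanol and analysed by LC-MS/MS to give CLint and t1/2.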

[15] = Metabolic stability in liver microsomes (unknown origin) assessed as half life at 3 uM measured upto 45 mins in presence of NADPH by LC-MS/MS analysis; format: ADME, Microsome; procedure, shortened: as §2
[16] = target: Voltage-gated inwardly rectifying potassium channel KCNH2 (Homo sapiens, UniProt Q12809); assay: Inhibition of human ERG expressed in CHO cells by whole-cell voltage-clamp analysis; format: cell-based
Procedure, shortened: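 CHO cells expressing hERG were held in Dulbecco's PBS with Ca/Mg, pH 7–7.2, at room temperature. Tail currents were recorded by automated whole-cell voltage clamp after 300 s exposure. […] Quinidine served as positive control and 0.25% DMSO buffer as negative control.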

Chain of Voltage-gated inwardly rectifying potassium channel KCNH2 (Q12809 whole entry): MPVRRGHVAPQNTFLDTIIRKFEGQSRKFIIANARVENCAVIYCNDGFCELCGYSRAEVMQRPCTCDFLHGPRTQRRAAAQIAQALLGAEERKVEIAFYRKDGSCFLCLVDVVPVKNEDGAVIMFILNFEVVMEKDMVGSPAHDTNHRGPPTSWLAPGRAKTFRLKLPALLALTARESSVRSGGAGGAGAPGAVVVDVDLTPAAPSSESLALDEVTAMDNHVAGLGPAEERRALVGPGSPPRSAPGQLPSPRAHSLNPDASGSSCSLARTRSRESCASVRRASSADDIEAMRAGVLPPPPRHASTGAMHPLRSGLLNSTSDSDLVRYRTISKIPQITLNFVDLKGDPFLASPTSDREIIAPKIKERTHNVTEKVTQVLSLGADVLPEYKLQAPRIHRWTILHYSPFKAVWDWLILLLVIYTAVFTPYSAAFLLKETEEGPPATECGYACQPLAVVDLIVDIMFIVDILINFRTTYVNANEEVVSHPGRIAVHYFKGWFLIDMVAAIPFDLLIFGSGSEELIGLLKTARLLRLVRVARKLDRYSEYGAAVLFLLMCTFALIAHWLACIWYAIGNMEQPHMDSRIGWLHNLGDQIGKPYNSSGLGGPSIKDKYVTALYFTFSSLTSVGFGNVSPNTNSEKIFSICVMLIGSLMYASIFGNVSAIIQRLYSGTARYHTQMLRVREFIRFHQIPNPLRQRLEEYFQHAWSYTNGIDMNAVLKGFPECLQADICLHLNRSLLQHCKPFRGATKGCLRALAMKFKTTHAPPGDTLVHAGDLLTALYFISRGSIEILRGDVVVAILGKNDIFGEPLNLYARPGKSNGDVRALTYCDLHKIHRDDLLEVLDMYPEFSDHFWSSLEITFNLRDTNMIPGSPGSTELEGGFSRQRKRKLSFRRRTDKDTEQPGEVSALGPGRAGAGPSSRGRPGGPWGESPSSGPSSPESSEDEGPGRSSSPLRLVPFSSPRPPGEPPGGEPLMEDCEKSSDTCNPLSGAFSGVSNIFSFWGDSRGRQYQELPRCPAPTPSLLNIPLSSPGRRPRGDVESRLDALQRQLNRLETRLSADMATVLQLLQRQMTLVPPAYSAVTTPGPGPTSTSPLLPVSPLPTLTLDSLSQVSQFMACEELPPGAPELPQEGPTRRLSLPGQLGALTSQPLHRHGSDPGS

SMILES: CC(O)(COc1ccc(C#N)cc1)C(=O)Nc1ccc(C#N)c(C(F)(F)F)c1 (racemic)
- IC50 [1]: 20.9 µM
- IC50 [2]: 0.036 µM
- IC50 [3]: 24.5 µM
- IC50 [4]: 44.6 µM
- IC50 ([5]; 22Rv1, 96 h): 24.8 µM

SMILES: CC(=O)O[C@@]12CO[C@@H]1C[C@H](O)[C@@]1(C)C(=O)[C@H](O)C3=C(C)[C@@H](OC(=O)[C@H](O)[C@@H](NC(=O)OC(C)(C)C)c4ccccc4)C[C@@](O)([C@@H](OC(=O)c4ccccc4)[C@H]21)C3(C)C [DOCETAXEL ANHYDROUS]
- survival at 49 day [6]: 100%
- Time [7]: 43.2 days
- Activity [8]: 19.8%
- T/C [9]: 22.4%
- Activity [10]: Active
- Time [11]: 6.3 days
- Activity [12]: Active

SMILES: C[C@](O)(CS(=O)(=O)c1ccc(F)cc1)C(=O)Nc1ccc(C#N)c(C(F)(F)F)c1 [(R)-BICALUTAMIDE]
- Activity [1]: Dose-dependent effect
- fraction unbound [13]: 0.02
- Activity [3]: Dose-dependent effect
- IC50 [3]: 51.6 µM
- Activity [4]: Dose-dependent effect
- IC50 [4]: 45.4 µM
- microsomal CLint at 3 µM [14]: 6.48 µL/min/mg
- half-life at 3 µM [15]: 3.57 h
- IC50 [16]: > 25 µM
- Activity [5]: Dose-dependent effect
